Each structure is given as a SMILES string.

For experiment [1], the system named is Rattus norvegicus. Description: Onset of arthritis measured as arthritic score at p.o. dose of 80 mg/kg in rats injected intradermally with Freund's adjuvant after 24 days. The format is functional. To be noted: route oral.
Experiment [2] has as its system Rattus norvegicus. Description: Onset of arthritis measured as arthritic score at i.p. dose of 0.001 m mol/kg in rats injected intradermally with Freund's adjuvant after 22 days. The format is functional. In a few lines: (§1)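 Fischer 344 rats, five per group, given Freund's adjuvant (0.6 mg desiccated Mycobacterium butyricum in 0.1 mL liquid paraffin) intradermally at tail base. Compound given ip at 0.001 mmol/kg from day 0, every other day for 24 days; absolute controls got vehicle only. Score: one point per inflamed wrist/ankle plus one per involved phalangeal joint, max five per limb, every 2 days from day 14. Run in duplicate.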

The subject of experiment [3] is Rattus norvegicus. Description: Onset of arthritis measured as arthritic score at i.p. dose of 0.001 m mol/kg in rats injected intradermally with Freund's adjuvant after 24 days. The format is functional. In a few lines: as §1
The test system of experiment [4] is Rattus norvegicus. The experiment in a line: Percent change in body weight of (FA) adjuvant induced rats at i.p. dose of 0.001 m mol/kg after 24 days. The format is functional.
In experiment [5] the test system is Rattus norvegicus. The experiment in a line: Onset of arthritis measured as arthritic score at i.p. dose of 0.001 m mol/kg in rats injected intradermally with Freund's adjuvant after 0 days. The format is functional. In a few lines:
as §1

The test system of experiment [6] is Rattus norvegicus. The experiment in a line: Onset of arthritis measured as arthritic score at i.p. dose of 0.001 m mol/kg in rats injected intradermally with Freund's adjuvant after 2 days. The format is functional. In a few lines:
as §1

In experiment [7] the test system is Rattus norvegicus. The experiment in a line: Onset of arthritis measured as arthritic score at i.p. dose of 0.001 m mol/kg in rats injected intradermally with Freund's adjuvant after 4 days. The format is functional. In a few lines: as §1
The test system of experiment [8] is Rattus norvegicus. The experiment in a line: Onset of arthritis measured as arthritic score at i.p. dose of 0.001 m mol/kg in rats injected intradermally with Freund's adjuvant after 6 days. The format is functional. In a few lines: as §1
Experiment [9] has as its system Rattus norvegicus. The experiment in a line: Onset of arthritis measured as arthritic score at i.p. dose of 0.001 m mol/kg in rats injected intradermally with Freund's adjuvant after 8 days. The format is functional. In a few lines: as §1
Experiment [10] has as its system Rattus norvegicus. Description: Onset of arthritis measured as arthritic score at i.p. dose of 0.001 m mol/kg in rats injected intradermally with Freund's adjuvant after 10 days. The format is functional. In outline:
as §1

Experiment [11] deals with Rattus norvegicus. Description: Onset of arthritis measured as arthritic score at i.p. dose of 0.001 m mol/kg in rats injected intradermally with Freund's adjuvant after 12 days. The format is functional. In outline:
as §1

The subject of experiment [12] is Rattus norvegicus. Description: Onset of arthritis measured as arthritic score at i.p. dose of 0.001 m mol/kg in rats injected intradermally with Freund's adjuvant after 14 days. The format is functional. In outline: as §1
For experiment [13], the system named is Rattus norvegicus. Description: Onset of arthritis measured as arthritic score at i.p. dose of 0.001 m mol/kg in rats injected intradermally with Freund's adjuvant after 16 days. The format is functional. In outline: as §1
The test system of experiment [14] is Rattus norvegicus. The experiment in a line: Onset of arthritis measured as arthritic score at i.p. dose of 0.001 m mol/kg in rats injected intradermally with Freund's adjuvant after 18 days. The format is functional. In a few lines: as §1
Experiment [15] relates to Rattus norvegicus. Description: Onset of arthritis measured as arthritic score at i.p. dose of 0.001 m mol/kg in rats injected intradermally with Freund's adjuvant after 20 days. The format is functional. In outline:
as §1

The target in experiment [16] is T1, Seed linoleate 13S-lipoxygenase-1 (Glycine max, UniProt P08170).
T1 sequence (P08170 whole entry): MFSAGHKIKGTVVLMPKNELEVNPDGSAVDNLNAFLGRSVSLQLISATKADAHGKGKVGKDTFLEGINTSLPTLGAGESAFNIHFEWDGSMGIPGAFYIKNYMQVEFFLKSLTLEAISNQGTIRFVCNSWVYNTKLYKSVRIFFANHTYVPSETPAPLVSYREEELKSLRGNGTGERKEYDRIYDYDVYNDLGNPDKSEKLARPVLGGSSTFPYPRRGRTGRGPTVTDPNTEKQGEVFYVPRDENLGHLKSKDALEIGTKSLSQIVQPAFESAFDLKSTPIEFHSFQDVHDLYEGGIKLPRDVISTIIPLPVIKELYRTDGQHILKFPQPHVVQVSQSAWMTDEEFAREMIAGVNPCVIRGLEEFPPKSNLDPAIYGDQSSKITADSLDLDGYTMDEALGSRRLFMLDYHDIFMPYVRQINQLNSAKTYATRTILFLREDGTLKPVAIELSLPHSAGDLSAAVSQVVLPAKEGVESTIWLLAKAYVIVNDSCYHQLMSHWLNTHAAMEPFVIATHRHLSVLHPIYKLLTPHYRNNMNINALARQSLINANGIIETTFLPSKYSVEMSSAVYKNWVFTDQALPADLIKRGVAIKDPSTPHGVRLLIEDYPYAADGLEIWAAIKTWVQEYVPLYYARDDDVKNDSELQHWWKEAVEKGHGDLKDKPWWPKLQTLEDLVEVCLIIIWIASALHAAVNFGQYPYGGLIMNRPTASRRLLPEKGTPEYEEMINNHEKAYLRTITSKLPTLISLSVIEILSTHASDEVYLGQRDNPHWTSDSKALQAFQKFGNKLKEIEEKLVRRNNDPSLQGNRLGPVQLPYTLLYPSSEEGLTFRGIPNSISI
The experiment in a line: Inhibitory concentration against soybean lipoxygenase upon incubation with sodium linoleate (0.1 mM) at RT. In outline: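 Soybean lipoxygenase (0.2 mL enzyme solution, 1/3 ×10^4 w/v in saline) incubated at room temperature with test compounds in ethanol and sodium linoleate 0.1 mM as substrate. Conversion to 13-hydroperoxylinoleic acid followed at 234 nm and compared with NDGA as standard inhibitor. Run at least in triplicate; SD of absorbance under 10% of mean.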

A short description of experiment [17]: Percent heme protein dependent lipid peroxidation at (1 mM) upon incubation for 10 min at 37 degree C. in pH 7.4 with arachidonic acid and H2O2. The format is functional. In outline:
(§2)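 Heme 50 μM, arachidonic acid 0.4 mM, test compound and H2O2 0.5 mM incubated together for 10 min at 37 °C in KH2PO4–KOH buffer (50 mM, pH 7.4). Tested at 0.1 and 1 mM. At least triplicate; absorbance SD under 10% of mean.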

Experiment [18] can be described thus: Percent heme protein dependent lipid peroxidation at (0.1 mM) upon incubation for 10 min at 37 degree C. in pH 7.4 with arachidonic acid and H2O2. The format is functional. In a few lines:
as §2

Experiment [19] can be described thus: Superoxide radical scavenging activity at 1 mM upon incubation for 2 min at RT in pH 7.4 with PMS, NADH and NBT by nitroblue tetrazolium method.
In experiment [20] the test system is Rattus norvegicus. The experiment in a line: Duration of paralysis in rats (injected i.p. with 10 mg/1 mL/g of zoxazolamine) at i.p. dose of 0.001 m mol/kg after 24 days. The format is functional. In a few lines: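 Fischer 344 rats, groups of five, given Freund's Adjuvant intradermally at tail base; compound ip 0.001 mmol/kg from day zero every other day for 24 days. On day 24, ≥12 h after last dose, zoxazolamine ip 10 mg/1 mL/g as aqueous Tween 80 suspension; paralysis duration timed. Run in duplicate.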

The subject of experiment [21] is Rattus norvegicus. Description: Percent inhibition of carrageenan 2% (0.1 mL intradermal) induced paw edema at the i.p. dose of 0.01 m mol/kg in fisher 344 rats; n=5; no action. The format is functional, organism-based. In outline: (§3)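 Right hind paw edema in Fischer 344 rats (150–200 g) induced by intradermal 0.1 mL 2% carrageenin in water. Rats killed 3.5 h after carrageenin; injected minus uninjected paw weight compared with water-treated controls and expressed as percent inhibition. Mean of two experiments, five animals per group; Student's t-test.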

Experiment [22] concerns the target T1, Seed linoleate 13S-lipoxygenase-1. Description: Inhibitory concentration against soybean lipoxygenase upon incubation with sodium linoleate (0.1 mM) at RT; no action.
Experiment [23] in a line: Percent heme protein dependent lipid peroxidation (1 mM) upon incubation for 10 min at 37 degree C. in pH 7.4 with arachidonic acid and H2O2; no action. The format is functional. In a few lines: as §2
Experiment [24] in a line: Percent heme protein dependent lipid peroxidation (0.1 mM) upon incubation for 10 min at 37 degree C. in pH 7.4 with arachidonic acid and H2O2; no action. The format is functional. In outline: as §2
Experiment [25] has as its system Rattus norvegicus. The experiment in a line: Percent inhibition of carrageenan 2% (0.1 mL intradermal) induced paw edema at the i.p. dose of 0.01 m mol/kg in fisher 344 rats; n=5. The format is functional. In outline:
as §3

On to `CCCCC1C(=O)N(c2ccccc2)N(c2ccccc2)C1=O` [PHENYLBUTAZONE], for which the Arthritic score in experiment [1] is on record as 9.
What is called IC50 is the concentration that inhibits the measured activity by half. In the case of `O=c1ccc2ccc(O)cc2o1` [UMBELLIFERONE], the Arthritic score in experiment [2] came out at 5.2; in experiment [3], 4; in [5], 0; in experiment [6], 0; in experiment [7], 0; in experiment [8], 0. The Arthritic score in experiment [9] is 0; in experiment [10] it was 0; in experiment [11], 0; in experiment [12], 1.2; in experiment [13], 1.2; in experiment [14], 1.8. Also, the Arthritic score in [15] is reported as 2.6. Also, the “Change of body weight” value in experiment [4] is 18.6%. The IC50 in experiment [16] was 43 µM. Further, the Lipid peroxidation was determined as 26.1% in experiment [17] and 14.6% in [18]. Also, the Scavenging Activity in experiment [19] was determined as 80.6%. The Paralysis in [20] came out at 232.5 min. The inhibition result in experiment [21] is “No Action”.
What is called Inhibition is the share of the control response that was lost under treatment. A higher Inhibition goes with strong suppression. As for `CC(=O)CC(c1ccccc1)c1c(O)c2ccccc2oc1=O` (stereo unspecified) [WARFARIN], in [22], the IC50 entry is recorded as “No Action”. Besides, the Lipid peroxidation result in [23] and in experiment [24] was “No action” each time. In [19], this molecule yielded a Scavenging Activity of 25%. The Inhibition in experiment [25] amounted to 41%.
